APJ ag: APJ receptor agonism; actives 0.11% (n = 330,000); activation, % at 20 µM; P35414; AID 2520; CHO-K1 APJ PathHunter beta-arrestin, luminescence; 0% DMSO wells, 100% apelin;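 active = activation more than six SD over the plate average, tested at 20 µM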;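 note: 0% = DMSO alone and 100% = apelin-13 at 10 nM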
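Incubation: overnight seeding, 90 min compound at 25 °C, 1 h detection; test system: PathHunter CHO-K1 APJ (AGTRL-1) beta-arrestin reporter cells; amount: 1000 cells/well; doses: one dose, 20 µM compound, 1% DMSO; measured by: beta-gal luminescence; measure: agonist-driven arrestin binding to APJ; benchmarks: negative DMSO alone, positive Apelin-13 at 10 nM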
CCR6 antag: CCR6 (human) receptor antagonism; actives 0.49% (n = 340,000); inhibition, % at 20 µM; CHO-K1 CCR6 PathHunter beta-arrestin, luminescence, CCL20-stimulated;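 active = compounds whose inhibition of the agonist-driven luminescence signal at 20 µM reaches about 50%, limit read from the data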;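 note: cells stimulated with CCL20 at 14 nM final; plate controls were DMSO with CCL20 for no effect and DMSO without agonist for full effect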
Target sequence (P51684 whole entry, looked up): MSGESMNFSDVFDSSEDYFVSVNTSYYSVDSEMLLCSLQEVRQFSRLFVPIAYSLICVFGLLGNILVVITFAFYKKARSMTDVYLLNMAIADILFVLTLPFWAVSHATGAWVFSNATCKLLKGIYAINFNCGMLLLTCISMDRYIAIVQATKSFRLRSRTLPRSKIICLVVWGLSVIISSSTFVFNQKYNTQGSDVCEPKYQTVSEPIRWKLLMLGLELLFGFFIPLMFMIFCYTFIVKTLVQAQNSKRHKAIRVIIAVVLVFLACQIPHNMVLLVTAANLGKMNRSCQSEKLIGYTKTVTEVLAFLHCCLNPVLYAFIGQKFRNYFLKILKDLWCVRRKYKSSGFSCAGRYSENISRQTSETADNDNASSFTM
H9c2 TAG inh: inhibitors of triacylglycerol accumulation; H9c2 cells, Nile Red lipid (TAG) fluorescence; cells loaded with 200 µM oleic acid; inhibition, % at 12.5 µM; actives 0.66% (n = 230,000);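 active = pattern-corrected inhibition of lipid staining of at least 50% with the nuclear-stain viability signal not falling by more than 50%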;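 note: 0% = DMSO wells and 100% = triacsin C control wells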
APJ antagonist: blocks the human apelin receptor APJ; inhibition, % at 20 µM; actives 0.32% (n = 330,000); CHO-K1 APJ beta-arrestin complementation, luminescence;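 active = inhibition above about 40% at 20 µM, limit read from the data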;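 note: cells challenged with 10 nM apelin-13 agonist together with compound; plate controls were apelin-13 plus DMSO wells for no effect and DMSO wells lacking apelin-13 for full effect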
EBI2 antag: EBI2 (human) antagonism; EBI2 beta-arrestin recruitment, luminescence, 7a,25-OHC stimulated; inhibition, % at 5 µM; actives 0.81% (n = 360,000); AID 651636; in the data active = inhibition above about 38%;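 note: enzyme fragment complementation signal reports receptor beta-arrestin coupling in cells; 0% = agonist plus DMSO wells and 100% = wells without agonist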
CXCR6 inh: CXCR6 (human) receptor inhibition. CHO-K1 PathHunter CXCR6 beta-arrestin, luminescence. O00574. inhibition, % at 20 µM. actives 0.36% (n = 360,000); in the data active = inhibition above about 34%, passing the limit was not always enough;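 note: antagonist mode with CXCL16 agonist at 10 nM final; 0% = 10 nM CXCL16 with DMSO and 100% = unstimulated wells without agonist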
Target sequence (O00574 whole entry, looked up): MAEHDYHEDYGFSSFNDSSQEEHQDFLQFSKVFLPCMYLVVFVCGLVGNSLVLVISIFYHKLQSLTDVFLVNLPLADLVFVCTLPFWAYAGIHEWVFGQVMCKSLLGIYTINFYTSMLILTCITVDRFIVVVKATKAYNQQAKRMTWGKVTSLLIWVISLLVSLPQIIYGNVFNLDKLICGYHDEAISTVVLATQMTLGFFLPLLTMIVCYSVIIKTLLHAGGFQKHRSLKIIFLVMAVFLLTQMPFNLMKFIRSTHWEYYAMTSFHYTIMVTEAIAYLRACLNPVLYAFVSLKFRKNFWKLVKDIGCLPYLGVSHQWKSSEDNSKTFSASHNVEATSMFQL
EBI2 conf: EBI2 (human) antagonism, single concentration confirmation; AID 651997; shares compounds with EBI2 antag; actives 29% (n = 2,400); EBI2 beta-arrestin luminescence, 7a,25-OHC antagonism; inhibition, % at 5 µM;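 active = inhibition of at least 50%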
EBI2 ag: EBI2 agonism counter-screen; shares compounds with EBI2 antag; EBI2-expressing cells, agonist mode, luminescence, 60 min; 0% vehicle, 100% 7α,25-dihydroxycholesterol control; activation, % at 5 µM; 2,400 tested, under 10 active;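 active = activation of at least 50%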
bGal counter: beta-galactosidase inhibition counter-screen | actives 1% (n = 2,400) | inhibition, % at 5 µM | shares compounds with EBI2 antag | AID 652176 | purified beta-galactosidase, luminescent Galacton Star, 15 min;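 active = replicate-average signal at least 3 plate SD below neutral wells, shown as high inhibition, flagging enzyme-inhibiting false positives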;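 note: 0% = DMSO wells with enzyme and 100% = wells lacking enzyme; higher means stronger loss of beta-gal luminescence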
An asterisk follows results filed as active; / = no result given. Most compounds without a hit are left out; they make up all but 1.9% or so of the library.

SMILES	APJ ag	CCR6 antag	H9c2 TAG inh	APJ antagonist	EBI2 antag	CXCR6 inh	EBI2 conf	EBI2 ag	bGal counter
CCOC(=O)c1cncn1C(C)c1ccccc1 (configuration not stated)	0.6	5.8	11.0	-8.4	47.9*	-6.0	36.5	-0.5	6.6
CCOC(=O)[C@]12Cc3ccc(C)cc3[C@H]1N(C1CCCCC1)C(=O)c1cc(OC)ccc12	/	/	/	/	52.1*	28.5	9.7	2.8	-10.7
CCOC(=O)[C@]12Cc3c(cc(OC)c(OC)c3OC)[C@H]1N(C1CCCCC1)C(=O)c1ccccc12	/	/	/	/	71.4*	11.1	-0.8	6.0	-10.6
CC1=NN=C(c2ccc(N)cc2)c2cc3c(cc2C1)OCO3	19.6	28.1	-9.3	-19.2	-7.2	9.8	/	/	/
O=C(COc1ccc(Br)cc1)N1CCN(Cc2c[nH]c3ccccc23)CC1	1.3	-5.2	3.7	15.1	81.3*	-2.7	53.9*	1.1	8.8
O=C(COc1ccccc1)N1CCN(C2CC3CCC2C3)CC1 (configuration not stated)	-4.0	12.2	7.5	-6.2	36.7	-5.3	/	/	/
O=C(COc1ccc(Cl)cc1)N1CCN(Cc2ccc([N+](=O)[O-])cc2)CC1	-6.0	9.5	-20.5	-1.7	94.3*	-15.4	78.5*	-0.3	5.3
Cc1cccc(OCC(=O)N2CCN(Cc3cccnc3)CC2)c1	-1.0	0.6	5.1	-16.8	10.7	-4.5	/	/	/
N[C@@H]1CCCC[C@H]1N.O=C(O)C(=O)O.[Pt]	4.2	/	/	-0.2	/	/	/	/	/
CCCNC(=O)N1[C@H]2CC[C@@H]1C(C(=O)OC)=C(c1cccc(C#N)c1)C2	-4.9	9.5	-2.1	0.0	-8.2	-1.6	/	/	/
Cc1cccc(C)c1-n1nnnc1C(c1cccs1)N1CCC(n2c(=O)[nH]c3ccccc32)CC1 (configuration not stated)	/	/	/	/	12.6	13.6	/	/	/
COc1cccc(OCC(=O)N2CCN(C)CC2)c1	-1.7	-2.0	/	-9.3	-3.5	3.7	/	/	/
COC(=O)C1=C(c2ccc(F)cc2OCc2ccccc2)C[C@@H]2CC[C@H]1N2C(=O)N1CCC(O)(c2ccc(Cl)cc2)CC1	-1.8	7.0	8.3	1.0	52.4*	8.2	16.1	2.7	-14.8
Cc1ccc(OCC(=O)N2CCN(C3CCC(c4ccccc4)CC3)CC2)cc1 (configuration not stated)	-2.3	2.6	-7.2	10.6	82.1*	-2.0	64.3*	1.6	1.8
O=[N+]([O-])c1cccc(CN2CCN(Cc3ccc(Cl)cc3)CC2)c1	-2.9	10.9	3.5	14.3	3.1	-8.6	/	/	/
COc1ccc(Cl)cc1C(=O)C1CCCN(Cc2cnc(C)s2)C1 (configuration not stated)	-2.8	7.8	-5.6	6.3	-1.5	-7.4	/	/	/
CCOC(=O)[C@]12Cc3ccc(C)cc3[C@H]1N(C1CCCCC1)C(=O)c1ccccc12	/	/	/	/	64.4*	19.2	10.8	0.6	-7.6
CCOC(=O)[C@]12Cc3cc(C)ccc3[C@H]1N(C1CCCCC1)C(=O)c1ccccc12	/	/	/	/	60.1*	16.1	6.6	2.2	-11.5
CCC(C)N1CCN(C(=O)COc2ccc3ccccc3c2)CC1 (configuration not stated)	-0.2	8.2	/	26.0	90.6*	1.9	73.9*	0.7	4.6
Cc1ccc[n+](CC(O)Cn2c3ccccc3c3ccccc32)c1 (configuration not stated)	-2.2	3.9	/	-0.5	-18.2	2.0	/	/	/
CN(C)C(=O)Oc1ccc(OC(=O)c2ccccc2)cc1	0.1	2.9	/	8.4	-8.2	-4.8	/	/	/
CN(C(=O)Oc1ccc(C(=O)c2ccc(Cl)cc2)cc1)c1ccccc1	1.5	-7.8	/	4.2	79.0*	-1.5	56.1*	-0.8	-11.1
COc1ccc(OCC(=O)N2CCN(Cc3nc4cc([N+](=O)[O-])ccc4n3C)CC2)cc1	1.3	-14.8	/	1.3	73.7*	9.8	38.1	-1.8	-7.7
Cc1cccc(C)c1-n1nnnc1C(c1cccc2ccccc12)N1CCC(n2c(=O)[nH]c3ccccc32)CC1 (configuration not stated)	/	/	/	/	42.3*	2.7	34.6	-0.6	-18.4
COC(=O)c1cccc(NC(=O)N2C[C@H]3C[C@@H](C2)c2cccc(=O)n2C3)c1	-4.1	-7.4	/	-11.7	-1.0	2.4	/	/	/
SMILES	APJ ag	CCR6 antag	H9c2 TAG inh	APJ antagonist	EBI2 antag	CXCR6 inh	EBI2 conf	EBI2 ag	bGal counter
CCOC(=O)[C@]12Cc3cc(C)ccc3[C@H]1N(CCC(=O)OC)C(=O)c1ccccc12	/	/	/	/	-4.3	6.9	/	/	/
Cc1cc(=O)oc2cc(OCC(=O)N3CCN(Cc4ccc5c(c4)OCO5)CC3)ccc12	-9.2	10.4	/	10.6	10.2	-0.4	/	/	/
Cc1ccc(OCC(=O)N2CCN(Cc3cccnc3)CC2)cc1	-0.9	-5.2	7.7	4.0	52.7*	-10.7	13.2	-0.7	-8.0
CCOC(=O)[C@]12Cc3cc(OC)ccc3[C@H]1N(C)C(=O)c1cc(OC)ccc12	/	/	/	/	9.0	-4.2	/	/	/
COc1ccc(OCC(=O)N2CCN(CC3CC4C=CC3C4)CC2)cc1 (configuration not stated)	-2.0	-10.0	2.2	16.0	83.3*	-1.9	56.1*	0.8	2.4
O=C(COc1ccccc1)N1CCN(CCN2C(=O)c3cccc4cccc(c34)C2=O)CC1	1.6	8.2	-5.6	-16.6	49.9*	0.6	16.4	0.8	4.0
COc1ccc(CC(=O)Nc2ccc(C#N)c(Cl)c2)cc1S(=O)(=O)N1CCOCC1	0.4	18.6	11.2	-1.8	1.9	0.6	/	/	/
COC(=O)C1=C(c2cc3ccccc3s2)C[C@@H]2CC[C@H]1N2C(=O)N1CCCCC1	-5.1	11.8	-0.5	-4.7	0.3	5.8	/	/	/
CCc1ccc(OCC(=O)N2CCN(Cc3ccc4c(c3)OCO4)CC2)cc1	-5.2	-5.4	9.3	4.0	82.0*	-8.8	52.9*	0.4	5.6
CSCc1nnc2n1-c1ccc(Cl)cc1C(c1ccccc1)=NC2	0.4	0.1	/	-0.3	0.0	5.0	/	/	/
O=C(COc1ccc(Br)cc1)N1CCN(C2CCCC2)CC1	0.6	0.8	/	11.5	85.2*	3.8	81.5*	-1.4	-6.7
Cc1ccc(N2C(=O)CC(=O)NC2=O)c(C)c1	-3.5	6.6	/	12.4	-5.1	-15.8	/	/	/
CN1CCN(C(=O)COc2ccc(Oc3ccccc3)cc2)CC1	-1.2	7.0	6.0	-19.0	-4.2	4.6	/	/	/

Bioassay records deposited in PubChem BioAssay by Sanford-Burnham Center for Chemical Genomics.
